EC50, MCC and CC50 data for one compound are collected here from ChEMBL document CHEMBL1142787, “Bicyclic nucleoside inhibitors of Varicella-Zoster virus: the effect of branching in the p-alkylphenyl side chain” (Bioorg Med Chem Lett, 2005).

Experiment [1] in a line: Effective concentration required to reduce Varicella Zoster virus OKA plaque formation by using DMSO as solvent. Format: functional, Human alphaherpesvirus 3.
Experiment [2] can be described thus: Minimal cytotoxic concentration required to alter microscopically detectable cell morphology. Format: functional. Put shortly: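 Cell morphology scored by microscopy; compounds dissolved in neat DMSO, then diluted in biological media to stock solutions of ca. 50–200 μM with 1% DMSO; MCC recorded as the minimal concentration that alters microscopically detectable morphology.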

Experiment [3] can be described thus: Effective concentration required to reduce thymidine kinase-Varicella Zoster virus YS/R plaque formation by using DMSO as solvent. The class given is functional, Human alphaherpesvirus 3.
Experiment [4] concerns HEL (human embryonic lung fibroblasts). As to the kind of experiment: Cytotoxic concentration required to inhibit Hel cell growth by using DMSO as solvent.

In the case of `Nc1nc2c(ncn2COCCO)c(=O)[nH]1` [ACYCLOVIR], the EC50 in experiment [1] worked out at 1.5 µM; in experiment [3] it was 53 µM. In addition, the MCC in experiment [2] was over 200 µM. Further, the CC50 in experiment [4] was over 400 µM.
